Reference: ChEMBL document CHEMBL4330056, “Synthesis and Cytotoxic and Antiviral Profiling of Pyrrolo- and Furo-Fused 7-Deazapurine Ribonucleosides” (J Med Chem, 2018)
Calls of active or inactive are those of the source. The calls are words filed in the database; no cut-off is given here.

Columns and labels:
[1] = target: T1, Adenosine kinase (Homo sapiens, UniProt P55263); experiment: Drug metabolism in human BJ cells assessed as ADK-mediated compound phosphorylation level per 5x10^5 cells at 10 umol/L after 1 hr by UPLC-MS/MS analysis; assay type: ADME, cell-based; details: 10 µM
T1 sequence (P55263 whole entry): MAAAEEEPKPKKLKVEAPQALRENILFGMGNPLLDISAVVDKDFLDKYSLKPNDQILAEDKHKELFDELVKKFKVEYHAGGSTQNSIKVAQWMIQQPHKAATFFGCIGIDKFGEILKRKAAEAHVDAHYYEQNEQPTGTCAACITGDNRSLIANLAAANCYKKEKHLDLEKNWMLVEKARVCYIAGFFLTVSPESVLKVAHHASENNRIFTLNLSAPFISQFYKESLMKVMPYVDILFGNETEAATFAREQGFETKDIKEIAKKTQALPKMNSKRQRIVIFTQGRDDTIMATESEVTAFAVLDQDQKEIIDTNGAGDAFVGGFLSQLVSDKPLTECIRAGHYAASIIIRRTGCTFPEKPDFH
In short: (§1)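 BJ (normal) and HCT116 (malignant) cells exposed to nucleoside at 1 or 10 μmol/L for 1 or 3 h. Intracellular nucleoside and its monophosphate quantified against synthetic monophosphate standards. Values given as pmol per 5 × 10^5 cells.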

[2] = target: T1, Adenosine kinase; experiment: Drug metabolism in human HCT116 cells assessed as ADK-mediated compound phosphorylation level per 5x10^5 cells at 10 umol/L after 3 hrs by UPLC-MS/MS analysis; assay type: ADME, cell-based; details: 10 µM; in short: as §1
[3] = target: T1, Adenosine kinase; experiment: Drug metabolism in human HCT116 cells assessed as ADK-mediated compound phosphorylation level per 5x10^5 cells at 10 umol/L after 1 hr by UPLC-MS/MS analysis; assay type: ADME, cell-based; details: 10 µM; in short: as §1
[4] = target: T1, Adenosine kinase; experiment: Drug metabolism in human BJ cells assessed as ADK-mediated compound phosphorylation level per 5x10^5 cells at 1 umol/L after 3 hrs by UPLC-MS/MS analysis; assay type: ADME, cell-based; details: 1 µM; in short: as §1
[5] = target: T1, Adenosine kinase; experiment: Drug metabolism in human HCT116 cells assessed as ADK-mediated compound phosphorylation level per 5x10^5 cells at 1 umol/L after 1 hr by UPLC-MS/MS analysis; assay type: ADME, cell-based; details: 1 µM; in short: as §1
[6] = target: T1, Adenosine kinase; experiment: Drug metabolism in human BJ cells assessed as ADK-mediated compound phosphorylation level per 5x10^5 cells at 1 umol/L after 1 hr by UPLC-MS/MS analysis; assay type: ADME, cell-based; details: 1 µM; in short: as §1
[7] = target: T1, Adenosine kinase; experiment: Drug metabolism in human HCT116 cells assessed as ADK-mediated compound phosphorylation level per 5x10^5 cells at 1 umol/L after 3 hrs by UPLC-MS/MS analysis; assay type: ADME, cell-based; details: 1 µM; in short: as §1
[8] = target: T1, Adenosine kinase; experiment: Drug metabolism in human BJ cells assessed as ADK-mediated compound phosphorylation level per 5x10^5 cells at 10 umol/L after 3 hrs by UPLC-MS/MS analysis; assay type: ADME, cell-based; details: 10 µM; in short: as §1
[9] = system: DNA; experiment: Induction of DNA damage in human U2OS cells transfected with 53BP1-GFP fusion gene assessed as increase in number of foci per nucleus measured at 1 hr intervals for 11 hrs by fluorescence-based assay; assay type: functional, cell-based
In short: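 U2OS osteosarcoma reporter line stably expressing 53BP1-GFP treated up to 11 h, with etoposide as the double-strand-break reference. 53BP1 foci in nuclei imaged by confocal microscopy (40× objective).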

Compound	Drug metabolism [1] [pmol]	Drug metabolism [2] [pmol]	Drug metabolism [3] [pmol]	Drug metabolism [4] [pmol]	Drug metabolism [5] [pmol]	Drug metabolism [6] [pmol]	Drug metabolism [7] [pmol]	Drug metabolism [8] [pmol]	Activity [9]
Cc1ncnc2c1c1c(ccn1C)n2[C@@H]1O[C@H](COP(=O)([O-])O)[C@@H](O)[C@H]1O.[Na+]	1531.57	12049.83	8868.83	332.63	466.96	220.92	1079.19	5041.67	
Cc1ncnc2c1c1occc1n2[C@@H]1O[C@H](COP(=O)([O-])O)[C@@H](O)[C@H]1O.[Na+]	4488.64	12533.33	9531.67	241.05	511.81	223.51	1167.4	4920.41	
COc1cc([C@@H]2c3cc4c(cc3[C@@H](O[C@@H]3O[C@@H]5CO[C@@H](C)O[C@H]5[C@H](O)[C@H]3O)[C@H]3COC(=O)[C@H]23)OCO4)cc(OC)c1O									Active
